Several values for one entry are separate records, joined by “and”; a condition that tells them apart may be missing. Identical values can stand only once.
Experiments:
Mus musculus [1] = experiment: Compound was evaluated for the percent reduction of carrageenan induced edema in mice at dose of 200 mg/kg; format: functional
Rattus norvegicus [2] = experiment: Compound was evaluated in the developed adjuvant arthritis assay at a dose of 100 mg/kg for the percent reduction of carrageenan induced edema (LHF) on 21st day; format: functional
Method in brief: (§1)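 Rats received 0.1 mL heat-killed Mycobacterium tuberculosis suspension (3.5 mg/mL) into the left hind footpad on day 1. On day 20, animals with developed arthritis (all four paws swollen, tail and ears involved) were used. Oral gavage in 0.25% methylcellulose (0.005 mL/g) on days 20 and 22. Hind paw volumes were recorded daily on days 20–23. Mean group volume is expressed as percent change from day 20.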

Rattus norvegicus [3] = experiment: Compound was evaluated in the developed adjuvant arthritis assay at a dose of 100 mg/kg for the percent reduction of carrageenan induced edema (LHF) on 22nd day; format: functional; method in brief: as §1
Rattus norvegicus [4] = experiment: Compound was evaluated in the developed adjuvant arthritis assay at a dose of 300 mg/kg for the percent reduction of carrageenan induced edema (LHF) on 23rd day; format: functional; method in brief: as §1
Mus musculus [5] = experiment: Compound was evaluated for the percent reduction of carrageenan induced edema in mice at dose of 10 mg/kg; format: functional
[6] = Lethal dose evaluated in NPP assay; format: toxicity, organism-based; conditions: mouse, in vivo
Mus musculus [7] = experiment: Compound was evaluated for the percent reduction of carrageenan induced edema in mice at dose of 3 mg/kg; format: functional
Mus musculus [8] = experiment: Compound was evaluated for the percent reduction of carrageenan induced edema in mice at dose of 30 mg/kg; format: functional
Rattus norvegicus [9] = experiment: Compound was evaluated in the developed adjuvant arthritis assay at a dose of 300 mg/kg for the percent reduction of carrageenan induced edema (LHF) on 22nd day; format: functional; method in brief: as §1
Mus musculus [10] = experiment: Percent analgesia in phenylquinone writhing assay at 30 mg/kg; format: functional
Method in brief: (§2)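 Groups of 10 male mice were dosed orally with compound dissolved or suspended in 0.25% methylcellulose (0.25 mL per mouse). After the designated interval they were challenged ip with 0.25 mL of 0.02% phenylquinone in aqueous ethanol (95:5). Read-out is the percentage of mice protected from writhing.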

Rattus norvegicus [11] = experiment: Compound was evaluated in the developed adjuvant arthritis assay at a dose of 30 mg/kg for the percent reduction of carrageenan induced edema (LHF) on 21st day; format: functional; method in brief: as §1
Rattus norvegicus [12] = experiment: Compound was evaluated in the developed adjuvant arthritis assay at a dose of 30 mg/kg for the percent reduction of carrageenan induced edema (LHF) on 23rd day; format: functional; method in brief: as §1
Rattus norvegicus [13] = species: Rattus norvegicus; experiment: (§3) Ulcerogenic dose that produced gastric lesions, ulcers and/or hemorrhage in 50% of the animals tested; format: functional, Stomach
Method in brief: (§4)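 Ten male Sprague–Dawley rats (ca. 160 g) were fasted 24 h with water available, then dosed po with compound or vehicle. At 4 h they were killed with CO2, and stomachs were opened along the greater curvature. A nonbiased observer scored ulcers, pitting or hemorrhagic spots. UD50 (lesions in 50% of animals) was determined by Litchfield–Wilcoxon.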

Mus musculus [14] = species: Mus musculus; experiment: (§5) Neurotoxic dose that causes minimal recognizable neurotoxicity in 50% of animals tested; format: functional
Method in brief: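 Mice dosed orally or intraperitoneally; neurotoxicity scored on five end points, including a positional sense test in which a hind leg lowered over a table edge should be quickly lifted back to a normal position. NTD50 is the dose giving minimal recognizable neurotoxicity in 50% of animals tested.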

Rattus norvegicus [15] = experiment: Compound was evaluated in the developed adjuvant arthritis assay at a dose of 300 mg/kg for the percent reduction of carrageenan induced edema (LHF) on 21st day; format: functional; method in brief: as §1
Mus musculus [16] = species: Mus musculus; experiment: Dose giving one-half of average maximal [40%] response in carrageenan assay; format: functional
Mus musculus [17] = experiment: Percent analgesia in phenylquinone writhing assay at 10 mg/kg; format: functional; method in brief: as §2
Mus musculus [18] = experiment: Percent analgesia in phenylquinone writhing assay at 100 mg/kg; format: functional; method in brief: as §2
Rattus norvegicus [19] = experiment: Compound was evaluated in the developed adjuvant arthritis assay at a dose of 30 mg/kg for the percent reduction of carrageenan induced edema (LHF) on 22nd day; format: functional; method in brief: as §1
Rattus norvegicus [20] = experiment: Compound was evaluated in the developed adjuvant arthritis assay at a dose of 100 mg/kg for the percent reduction of carrageenan induced edema (LHF) on 23rd day; format: functional; method in brief: as §1
Mus musculus [21] = experiment: Compound was evaluated for the percent reduction of carrageenan induced edema in mice at dose of 100 mg/kg; format: functional
Mus musculus [22] = species: Mus musculus; experiment: Dose giving one-half of average maximal [40%] response in phenylquinone writhing assay; format: functional
[23] = (§6) Compound was evaluated for the toxicity in mice; format: organism-based; conditions: mouse, in vivo
Mus musculus [24] = experiment: Compound was evaluated for the percent reduction of carrageenan induced edema in mice at dose of 1 mg/kg; format: functional
Mus musculus [25] = experiment: Compound was evaluated for the percent reduction of carrageenan induced edema in mice at dose of 25 mg/kg; format: functional
Mus musculus [26] = experiment: Compound was evaluated for the percent reduction of carrageenan induced edema in mice at dose of 50 mg/kg; format: functional
Rattus norvegicus [27] = experiment: Compound was evaluated in the developed adjuvant arthritis assay at a dose of 10 mg/kg for the percent reduction of carrageenan induced edema (LHF) on 21st day; format: functional; method in brief: as §1
Rattus norvegicus [28] = experiment: Compound was evaluated in the developed adjuvant arthritis assay at a dose of 10 mg/kg for the percent reduction of carrageenan induced edema (LHF) on 22nd day; format: functional; method in brief: as §1
Rattus norvegicus [29] = experiment: Compound was evaluated in the developed adjuvant arthritis assay at a dose of 3 mg/kg for the percent reduction of carrageenan induced edema (LHF) on 21st day; format: functional; method in brief: as §1
Rattus norvegicus [30] = experiment: Compound was evaluated in the developed adjuvant arthritis assay at a dose of 10 mg/kg for the percent reduction of carrageenan induced edema (LHF) on 23rd day; format: functional; method in brief: as §1
Rattus norvegicus [31] = experiment: Compound was evaluated in the developed adjuvant arthritis assay at a dose of 3 mg/kg for the percent reduction of carrageenan induced edema (LHF) on 22nd day; format: functional; method in brief: as §1
Mus musculus [32] = species: Mus musculus; experiment: as §6; format: organism-based; conditions: in vivo
Rattus norvegicus [33] = experiment: Compound was evaluated in the developed adjuvant arthritis assay at a dose of 3 mg/kg for the percent reduction of carrageenan induced edema (LHF) on 23rd day; format: functional; method in brief: as §1
[34] = as §5; format: toxicity, organism-based; conditions: mouse, in vivo; read-out: NTD50
Method in brief: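 NTD50 in mice is the oral or intraperitoneal dose causing minimal recognizable neurotoxicity in 50% of animals, judged by five end points, including a positional sense test (hind leg lowered over a table edge should be lifted back).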

Mus musculus [35] = experiment: Percent analgesia in phenylquinone writhing assay at 300 mg/kg; format: functional; method in brief: as §2
Mus musculus [36] = experiment: Compound was evaluated for the percent reduction of carrageenan induced edema in mice at dose of 0.3 mg/kg; format: functional
Mus musculus [37] = experiment: Compound was evaluated for the percent reduction of carrageenan induced edema in mice at dose of 1.0 mg/kg; format: functional
Mus musculus [38] = experiment: Percent analgesia in phenylquinone writhing assay at 0.3 mg/kg; format: functional; method in brief: as §2
Rattus norvegicus [39] = experiment: Compound was evaluated in the developed adjuvant arthritis assay at a dose of 1 mg/kg for the percent reduction of carrageenan induced edema (LHF) on 21nd day; format: functional; method in brief: as §1
Rattus norvegicus [40] = experiment: Compound was evaluated in the developed adjuvant arthritis assay at a dose of 0.3 mg/kg for the percent reduction of carrageenan induced edema (LHF) on 22nd day; format: functional; method in brief: as §1
Mus musculus [41] = experiment: Compound was evaluated for the percent reduction of carrageenan induced edema in mice at dose of 3.0 mg/kg; format: functional
Rattus norvegicus [42] = experiment: Compound was evaluated in the developed adjuvant arthritis assay at a dose of 0.3 mg/kg for the percent reduction of carrageenan induced edema (LHF) on 23rd day; format: functional; method in brief: as §1
Mus musculus [43] = experiment: Percent analgesia in phenylquinone writhing assay at 1 mg/kg; format: functional; method in brief: as §2
Rattus norvegicus [44] = experiment: Compound was evaluated in the developed adjuvant arthritis assay at a dose of 1 mg/kg for the percent reduction of carrageenan induced edema (LHF) on 23rd day; format: functional; method in brief: as §1
Mus musculus [45] = experiment: Percent analgesia in phenylquinone writhing assay at 3 mg/kg; format: functional; method in brief: as §2
Rattus norvegicus [46] = experiment: Compound was evaluated in the developed adjuvant arthritis assay at a dose of 1 mg/kg for the percent reduction of carrageenan induced edema (LHF) on 22nd day; format: functional; method in brief: as §1
[47] = as §3; format: ADME, organism-based, Stomach; conditions: rat, in vivo; read-out: UD50 (the source's name); method in brief: as §4

Row | SMILES | LD50 [6] [mg/kg] | Analgesia (Mus musculus [10]) [%] | Reduction (Rattus norvegicus [11]) [%] | Reduction (Rattus norvegicus [12]) [%] | UD50 (Rattus norvegicus [13]) [mg/kg] | NTD50 (Mus musculus [14]) [mg/kg] | ED50 (Mus musculus [16]) [mg/kg] | Analgesia (Mus musculus [17]) [%] | Analgesia (Mus musculus [18]) [%] | Reduction (Rattus norvegicus [19]) [%] | ED50 (Mus musculus [22]) [mg/kg] | LD50 [23] [mg/kg] | Reduction (Mus musculus [25]) [%] | Reduction (Mus musculus [26]) [%] | Reduction (Rattus norvegicus [29]) [%] | Reduction (Rattus norvegicus [31]) [%] | Reduction (Rattus norvegicus [33]) [%] | other results
1 | CS(=O)(=O)C1=C(c2ccccc2)N2CCN=C2S1 | > 1000 | 60 | 10 | 7 | >100 | 690 | 30 | 10 | 90 | 15 | 30 | > 300 | – | – | – | – | – | Reduction (Mus musculus [1]): 43%; Reduction (Rattus norvegicus [2]): 11%; Reduction (Rattus norvegicus [3]): 26%; Reduction (Rattus norvegicus [4]): 17%; Reduction (Mus musculus [5]): 33%; Reduction (Mus musculus [7]): 15%; Reduction (Mus musculus [8]): 26%; Reduction (Rattus norvegicus [9]): 19%; Reduction (Rattus norvegicus [15]): 10%; Reduction (Rattus norvegicus [20]): 16%; Reduction (Mus musculus [21]): 30%
2 | CC1=CSC2=NC3CCCCC3N12 (cis isomer) | – | – | – | – | – | – | – | – | – | – | – | 20 | 57 | 80 | – | – | – | Reduction (Mus musculus [24]): 15%
3 | CC1=CSC2=NC3CCCCC3N12 (trans isomer) | – | – | 10 | 18 | – | – | – | – | – | 19 | – | – | 76 | 100 | 0 | 2 | 2 | Reduction (Rattus norvegicus [27]): 10%; Reduction (Rattus norvegicus [28]): 18%; Reduction (Rattus norvegicus [30]): 19%; LD50 (Mus musculus [32]): 20 mg/kg
4 | CC(=O)Oc1ccccc1C(=O)O [ASPIRIN] | – | 20 | – | – | 27 | – | 70 | – | 60 | – | 85 | – | – | – | – | – | – | TD50 [34]: 200 mg/kg; Analgesia (Mus musculus [35]): 90%
5 | COc1ccc2c(c1)c(CC(=O)O)c(C)n2C(=O)c1ccc(Cl)cc1 [INDOMETHACIN] | 160 | – | – | – | 6 | 110 | 1 | – | – | – | 1 | 160 | – | – | 17 | 25 | 35 | Reduction (Mus musculus [36]): 11%; Reduction (Mus musculus [37]): 22%; Analgesia (Mus musculus [38]): 20%; Reduction (Rattus norvegicus [39]): 21%; Reduction (Rattus norvegicus [40]): 21%; Reduction (Mus musculus [41]): 39%; Reduction (Rattus norvegicus [42]): 13% and 19%; Analgesia (Mus musculus [43]): 60%; Reduction (Rattus norvegicus [44]): 29%; Analgesia (Mus musculus [45]): 70%; Reduction (Rattus norvegicus [46]): 29%
6 | Cc1ccc(C(=O)c2ccc(CC(=O)O)n2C)cc1 [TOLMETIN] | – | 60 | – | – | – | >1000 | 20 | 40 | 80 | – | 22 | – | – | – | – | – | – | TD50 [47]: 63 mg/kg
